# Results reported in ChEMBL document CHEMBL3286381 (J Med Chem, 2014).
# Tests used:
# Assay type in all cases: ADME, cell-based
# Conditions in all cases: cos-7, 1 h
# [1] = target: T1, Ectonucleoside triphosphate diphosphohydrolase 1 (Homo sapiens, UniProt P49961); assay: Drug metabolism assessed as human NTPDase-1-mediated compound hydrolysis expressed in African green monkey COS7 cells at 100 uM after 1 hr by HPLC analysis
# T1 sequence (P49961 whole entry): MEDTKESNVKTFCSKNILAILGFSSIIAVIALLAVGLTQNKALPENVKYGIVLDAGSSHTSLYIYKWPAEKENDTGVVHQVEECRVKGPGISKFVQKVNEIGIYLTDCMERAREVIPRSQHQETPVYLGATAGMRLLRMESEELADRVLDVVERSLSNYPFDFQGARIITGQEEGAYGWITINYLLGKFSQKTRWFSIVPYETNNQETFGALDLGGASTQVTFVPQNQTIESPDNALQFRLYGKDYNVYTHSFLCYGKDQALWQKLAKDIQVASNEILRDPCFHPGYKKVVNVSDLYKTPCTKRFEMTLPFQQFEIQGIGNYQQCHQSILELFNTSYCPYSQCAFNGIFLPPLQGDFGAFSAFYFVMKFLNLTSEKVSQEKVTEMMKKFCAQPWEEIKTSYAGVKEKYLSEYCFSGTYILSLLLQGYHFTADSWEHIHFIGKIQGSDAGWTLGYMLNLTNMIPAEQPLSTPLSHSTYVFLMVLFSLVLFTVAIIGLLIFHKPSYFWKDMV
# How it was run: (§1)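 Protein extracts are from COS-7 cells transiently transfected with human NTPDase1, 2, 3 or 8. The incubation uses Tris–Ringer buffer pH 7.3 at 37 °C with 3 min extract preincubation. Analogue is added alone at 100 μM final. […] Three experiments in triplicate.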
# [2] = target: T2, Ectonucleoside triphosphate diphosphohydrolase 2 (Homo sapiens, UniProt Q9Y5L3); assay: Drug metabolism assessed as human NTPDase-2-mediated compound hydrolysis expressed in African green monkey COS7 cells at 100 uM after 1 hr by HPLC analysis; how it was run: as §1
# T2 sequence (Q9Y5L3 whole entry): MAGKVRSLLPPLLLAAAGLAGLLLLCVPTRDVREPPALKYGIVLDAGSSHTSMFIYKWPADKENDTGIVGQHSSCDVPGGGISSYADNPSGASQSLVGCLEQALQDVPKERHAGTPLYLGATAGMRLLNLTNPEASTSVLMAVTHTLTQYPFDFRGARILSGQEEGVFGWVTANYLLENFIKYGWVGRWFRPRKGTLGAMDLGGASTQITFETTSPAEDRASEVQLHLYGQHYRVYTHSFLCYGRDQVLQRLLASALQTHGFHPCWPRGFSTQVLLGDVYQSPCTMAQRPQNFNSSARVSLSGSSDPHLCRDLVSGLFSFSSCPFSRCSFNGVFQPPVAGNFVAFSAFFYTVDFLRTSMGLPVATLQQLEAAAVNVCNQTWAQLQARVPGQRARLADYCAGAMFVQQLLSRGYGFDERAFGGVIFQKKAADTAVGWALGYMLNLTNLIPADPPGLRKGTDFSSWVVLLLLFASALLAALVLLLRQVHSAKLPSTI
# [3] = target: T3, Ectonucleoside triphosphate diphosphohydrolase 3 (Homo sapiens, UniProt O75355); assay: Drug metabolism assessed as human NTPDase-3-mediated compound hydrolysis expressed in African green monkey COS7 cells at 100 uM after 1 hr by HPLC analysis; how it was run: as §1
# T3 sequence (O75355 whole entry): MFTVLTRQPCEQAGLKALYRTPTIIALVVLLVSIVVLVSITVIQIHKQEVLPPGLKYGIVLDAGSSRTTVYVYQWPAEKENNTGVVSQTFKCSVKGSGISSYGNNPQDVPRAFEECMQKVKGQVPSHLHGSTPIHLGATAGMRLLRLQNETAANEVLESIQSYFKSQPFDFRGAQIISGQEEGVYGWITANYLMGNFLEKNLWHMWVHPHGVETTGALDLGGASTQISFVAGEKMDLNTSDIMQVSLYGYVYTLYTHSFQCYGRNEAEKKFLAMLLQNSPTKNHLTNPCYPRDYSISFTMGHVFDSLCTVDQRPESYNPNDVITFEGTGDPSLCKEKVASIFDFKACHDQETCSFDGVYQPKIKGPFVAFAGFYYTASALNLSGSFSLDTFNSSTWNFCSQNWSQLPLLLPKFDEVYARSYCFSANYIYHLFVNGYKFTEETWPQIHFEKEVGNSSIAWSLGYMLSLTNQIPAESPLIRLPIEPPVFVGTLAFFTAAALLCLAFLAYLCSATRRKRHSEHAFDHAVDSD
# [4] = target: T4, Ectonucleotide pyrophosphatase/phosphodiesterase family member 1 (Homo sapiens, UniProt P22413); assay: Drug metabolism assessed as human NPP1-mediated compound hydrolysis expressed in African green monkey COS7 cells at 100 uM after 1 hr by HPLC analysis
# T4 sequence (P22413 whole entry): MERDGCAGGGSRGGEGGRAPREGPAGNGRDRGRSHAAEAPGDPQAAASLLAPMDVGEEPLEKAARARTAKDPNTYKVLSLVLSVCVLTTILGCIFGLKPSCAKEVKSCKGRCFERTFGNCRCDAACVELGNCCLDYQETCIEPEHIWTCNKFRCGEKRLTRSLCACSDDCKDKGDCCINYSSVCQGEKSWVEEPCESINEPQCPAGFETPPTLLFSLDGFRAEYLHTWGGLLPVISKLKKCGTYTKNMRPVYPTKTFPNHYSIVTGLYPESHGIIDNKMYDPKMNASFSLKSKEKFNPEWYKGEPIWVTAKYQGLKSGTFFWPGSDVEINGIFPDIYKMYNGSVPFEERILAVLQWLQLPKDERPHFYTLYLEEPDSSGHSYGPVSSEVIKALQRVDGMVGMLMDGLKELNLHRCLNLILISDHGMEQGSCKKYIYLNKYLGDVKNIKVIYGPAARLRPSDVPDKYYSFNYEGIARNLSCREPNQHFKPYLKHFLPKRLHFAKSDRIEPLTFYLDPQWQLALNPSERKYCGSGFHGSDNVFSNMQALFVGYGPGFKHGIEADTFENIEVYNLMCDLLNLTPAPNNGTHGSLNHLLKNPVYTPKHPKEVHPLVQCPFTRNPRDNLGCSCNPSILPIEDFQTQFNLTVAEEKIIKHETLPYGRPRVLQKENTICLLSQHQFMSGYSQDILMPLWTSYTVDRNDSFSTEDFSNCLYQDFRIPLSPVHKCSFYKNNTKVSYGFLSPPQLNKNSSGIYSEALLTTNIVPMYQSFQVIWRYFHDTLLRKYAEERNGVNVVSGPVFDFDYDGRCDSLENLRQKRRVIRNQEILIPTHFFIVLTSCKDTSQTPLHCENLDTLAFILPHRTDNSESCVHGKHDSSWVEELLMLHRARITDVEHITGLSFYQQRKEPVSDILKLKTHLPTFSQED
# [5] = target: T5, Ectonucleotide pyrophosphatase/phosphodiesterase family member 3 (Homo sapiens, UniProt O14638); assay: Drug metabolism assessed as human NPP3-mediated compound hydrolysis expressed in African green monkey COS7 cells at 100 uM after 1 hr by HPLC analysis
# T5 sequence (O14638 whole entry): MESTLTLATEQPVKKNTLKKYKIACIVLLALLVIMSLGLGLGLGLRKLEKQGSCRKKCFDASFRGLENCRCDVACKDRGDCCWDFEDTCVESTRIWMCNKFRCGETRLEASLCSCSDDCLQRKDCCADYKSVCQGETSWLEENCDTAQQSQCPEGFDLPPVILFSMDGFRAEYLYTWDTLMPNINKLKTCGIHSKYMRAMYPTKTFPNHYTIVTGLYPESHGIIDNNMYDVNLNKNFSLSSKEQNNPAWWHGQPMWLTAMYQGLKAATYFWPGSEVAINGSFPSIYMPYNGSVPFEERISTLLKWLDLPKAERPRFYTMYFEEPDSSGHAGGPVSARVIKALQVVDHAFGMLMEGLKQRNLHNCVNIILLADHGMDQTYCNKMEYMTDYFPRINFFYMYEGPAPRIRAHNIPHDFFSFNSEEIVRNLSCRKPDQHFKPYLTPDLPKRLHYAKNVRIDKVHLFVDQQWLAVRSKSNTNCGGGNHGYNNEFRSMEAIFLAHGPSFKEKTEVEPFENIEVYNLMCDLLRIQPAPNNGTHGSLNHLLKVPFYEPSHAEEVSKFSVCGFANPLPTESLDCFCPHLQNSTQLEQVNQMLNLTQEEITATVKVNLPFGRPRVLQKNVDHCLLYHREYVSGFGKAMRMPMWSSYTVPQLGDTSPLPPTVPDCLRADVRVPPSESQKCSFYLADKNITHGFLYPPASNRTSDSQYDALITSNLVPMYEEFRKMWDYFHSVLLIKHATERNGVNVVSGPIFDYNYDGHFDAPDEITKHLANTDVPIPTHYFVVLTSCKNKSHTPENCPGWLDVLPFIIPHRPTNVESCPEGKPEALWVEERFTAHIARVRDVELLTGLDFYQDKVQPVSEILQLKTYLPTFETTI
compound,measurement,setting,value
Nc1ncnc2c1ncn2[C@@H]1O[C@H](COP(=O)(O)OP(=O)(O)OP(=O)(O)O)[C@@H](O)[C@H]1O [ADENOSINE TRIPHOSPHATE],Drug metabolism,[1],807 nmol/min/mg
same,Drug metabolism,[2],1051 nmol/min/mg
same,Drug metabolism,[3],240 nmol/min/mg
same,Drug metabolism,[4],67 nmol/min/mg
same,Drug metabolism,[5],54 nmol/min/mg
